Sampled rows, rich in hits. Any-hit rate of the full collection: about 2.8%.
pPAFAH FP inh – inhibitors of human plasma PAF acetylhydrolase (pPAFAH). Q13093. recombinant pPAFAH, FP-rhodamine probe fluorescence polarization. inhibition, % at 3.39 µM. 1.5% of 330,000 active. AID 463082;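 active = inhibition above the mean inhibition across the screen plus 3 SD, cut at about 25% in these data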;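 also: inhibitors block binding of the rhodamine activity-based probe so polarization drops; 0% = enzyme with DMSO and 100% = wells lacking pPAFAH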
ARFGAP1 inhibitor – inhibitors of rat ARFGAP1. Q62848. Arfgap1-stimulated ARF1 GTP hydrolysis, GDP FP detection. inhibition, % at 16.5 µM. 0.26% of 360,000 active. AID 651572;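 active = inhibition above a per-plate limit, mean inhibition of low control wells plus 3 SD, cut at about 25% in these data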;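 also: 0% = DMSO wells with enzyme and 100% = wells lacking Arfgap1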
Target sequence (Q62848 1-136 limits assumed): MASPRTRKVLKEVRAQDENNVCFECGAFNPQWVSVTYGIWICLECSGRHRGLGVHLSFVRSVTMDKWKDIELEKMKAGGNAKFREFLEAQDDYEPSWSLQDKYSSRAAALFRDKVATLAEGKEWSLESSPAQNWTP
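Material – truncated rat Arfgap1 GAP domain · Buffer or medium – HEPES-based buffer, pH 7.5 · Reagent – human ARF1(Δ1-17)-GTP substrate · Dosing – 16.5 µM single point, 1.26% DMSO · Schedule – GTP hydrolysis reaction 2 h at 25 °C · Technique – GDP detection by fluorescence polarization · Benchmarks – No-Arfgap1 wells (100%) versus DMSO full-reaction wells (0%) · Repeats – single replicate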
PAFAH1B3 inh – inhibitors of human PAFAH1B3; Q15102; recombinant PAFAH1B3, FP-rhodamine probe, fluorescence polarization; inhibition, % at 3.39 µM; 0.28% of 340,000 active;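 active = inhibition above the screen-wide average of all tested compounds plus 3 SD, cut at about 25% in these data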;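 also: 0% = enzyme with DMSO only and 100% = wells lacking PAFAH1B3 protein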
PAFAH1B2 FP inh – blocks human PAF acetylhydrolase 1b catalytic subunit 2 | P68402 | recombinant PAFAH1B2, FP-rhodamine activity probe, fluorescence polarization | inhibition, % at 3.39 µM | 1.2% of 340,000 active | AID 492953;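 active = inhibition above the mean of all tested compounds plus 3 SD, cut at about 24% in these data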;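 also: 0% = enzyme with DMSO and 100% = wells lacking PAFAH1B2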
Target sequence (P68402 whole entry, looked up): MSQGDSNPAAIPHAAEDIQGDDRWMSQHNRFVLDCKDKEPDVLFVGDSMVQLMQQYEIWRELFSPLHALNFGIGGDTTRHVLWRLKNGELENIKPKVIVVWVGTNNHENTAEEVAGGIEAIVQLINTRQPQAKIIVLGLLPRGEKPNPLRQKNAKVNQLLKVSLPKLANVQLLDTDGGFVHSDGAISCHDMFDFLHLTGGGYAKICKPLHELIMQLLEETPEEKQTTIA
PAFAH2 inh – inhibitors of human PAFAH2; recombinant PAFAH2, FP-rhodamine activity probe, fluorescence polarization; 0.99% of 340,000 active; inhibition, % at 3.39 µM; AID 492956; Q99487;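 active = inhibition above the mean over all tested compounds plus 3 SD, cut at about 30% in these data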;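 also: inhibitors block probe labeling of enzyme so polarization drops; 0% = enzyme with DMSO and 100% = wells lacking PAFAH2 protein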
ASAP1 GAP inh – blocks human ASAP1-stimulated Arf1 GTP hydrolysis; inhibition, % at 16.5 µM; Q9ULH1; 0.19% of 360,000 active; GDP FP detection; AID 624377; in the data active = inhibition above about 25%;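 also: 0% = vehicle with enzyme and substrate and 100% = no enzyme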
pPAFAH FP conf – confirmation of human plasma PAF acetylhydrolase (pPAFAH) inhibitors; 72% of 2,300 active; recombinant pPAFAH, FP-Rh probe fluorescence polarization; shares compounds with pPAFAH FP inh; AID 463230; inhibition, % at 3.39 µM;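 active = mean inhibition of the triplicate above the hit cutoff set for the earlier primary screen, cut at about 25% in these data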;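 also: 0% = enzyme with DMSO and 100% = wells lacking pPAFAH enzyme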
Numbers without * were called inactive; / = no result shown.

SMILES	pPAFAH FP inh	ARFGAP1 inhibitor	PAFAH1B3 inh	PAFAH1B2 FP inh	PAFAH2 inh	ASAP1 GAP inh	pPAFAH FP conf
Cc1cc2c(N)cccc2nn1	72.9*	-3.5	33.3*	25.6*	37.7*	-0.2	5.7
Cc1ccnc(Nc2nc(-c3ccc(O)c(O)c3)cs2)c1	40.5*	13.4	18.2	3.4	-7.9	-3.7	29.6*
O=S(=O)(Nc1ccc2c(c1)nc1n2CCN(Cc2ccccc2)C1)c1ccc(F)cc1	35.5*	-7.0	3.2	6.2	-3.4	2.7	12.4
O=C(NNC(=O)c1cc2cc(Br)ccc2oc1=O)c1ccc(O)cc1O	47.0*	-7.3	15.9	1.3	9.7	2.1	47.1*
COc1cccc(/C=N/Nc2ccc([N+](=O)[O-])cn2)c1O	47.6*	9.9	-2.7	1.8	5.2	13.6	12.1
COc1ccc(S(=O)(=O)c2c(N)n(Cc3ccco3)c3nc4ccccc4nc23)cc1	36.1*	17.0	6.6	-1.9	18.6	11.3	9.5
COc1cccc(NC(=O)Nc2nc(-c3ccc(OC)c(OC)c3)cs2)c1	35.7*	10.1	21.1	15.1	1.9	-4.0	13.7
CC(CCC(C)C(C)(C)C)[C@@H]1CC[C@H]2C3C[C@H](OS(O)(=S)=S)[C@H]4C[C@H](OS(O)(=S)=S)[C@@H](OS(O)(=S)=S)C[C@]4(C)[C@H]3CC[C@]12C (some centres undefined) (tested in a mixture with another compound)	35.5*	/	-18.0	-7.0	-33.2	/	23.4
COc1ccccc1NC(=O)c1ccc(-c2nn(C)c(=O)c3ccccc23)cc1	-0.4	15.7	5.8	3.0	-8.5	15.1	/
CC(C)(C)c1ccc(-n2ncc3c2CCCC3NC(=O)CCN2CCCO2)cc1 (centres undefined)	37.3*	-3.5	4.0	5.2	5.4	-1.7	18.5
Nc1ccn([C@@H]2O[C@H](CNCc3cc(Cl)ccc3OCc3ccc(Cl)cc3)[C@@H](O)[C@H]2O)c(=O)n1	/	-1.3	/	/	/	13.8	/
Cc1ccc(-c2cc(C(=O)N3CCN(c4ccccc4O)CC3)c3ccccc3n2)o1	65.5*	4.7	3.4	1.3	4.2	-7.9	-1.5
Cc1cc(C)c(S(=O)(=O)N(CC(=O)N2CCCC2)C2CCCCC2)c(C)c1	3.6	2.3	10.9	1.2	2.4	5.0	/
COC(=O)C[C@@H]1OC[C@H](C(C)C)N1S(=O)(=O)c1ccc(C)cc1	/	1.5	/	/	/	1.6	/
COC(=O)C1(C)CCCC2(C)C1CCC13OCC(CC21)C(O)(C(C)C)C3O (centres undefined)	/	18.2	/	/	/	6.7	/
COc1cnc(-c2ccccn2)nc1Oc1ccc(Cl)c2ccccc12	59.9*	-0.1	6.9	-0.8	2.8	10.9	64.2*
Cc1ccc(/C=C2/SC(=S)N(C3CCCCC3)C2=O)o1	37.4*	-4.3	-2.8	-1.2	11.0	8.5	11.0
CC(=O)c1c(C)[nH]c(C(=O)OCC(=O)NCc2ccc3c(c2)OCO3)c1C	-1.0	-0.1	-1.4	2.7	-0.2	5.4	/
C[C@@H](NC(=O)c1ncn(C)c1C(=O)N[C@H](C)c1ccccc1)c1ccccc1	0.8	6.3	9.0	-0.5	-0.9	5.0	/
C=CC[C@@H](Cc1ccc(F)cc1)C(=O)OC[C@@H]1CCCN1C(=O)[C@H](CC=C)CC(=O)N(CCO)Cc1ccccc1	5.8	1.8	10.8	2.7	-0.3	14.6	/
Cc1ccc(NC(=O)C(OC(=O)c2ccccc2Cl)c2ccccc2)cc1Cl (centres undefined)	-24.2	5.4	-77.1	-43.3	-61.5	7.5	/
CC(=O)N1c2ccc(S(=O)(=O)N3CCC(C(=O)Nc4cccc(Cl)c4)CC3)cc2CC1C (centres undefined)	38.6*	7.3	5.7	2.0	-2.4	8.0	8.1
CCCOc1ccc(C(C)=O)cc1CSc1nc(O)cc(=O)[nH]1	34.7*	-5.8	3.3	2.9	5.7	-4.1	11.5
COc1ccccc1CNC(=O)COC(=O)/C=C/c1ccc(OC(F)F)c(OC)c1	7.9	2.9	7.7	-3.2	14.9	2.4	/
O=C(CNC(c1ccccc1)c1ccccc1)Nc1c(F)cccc1F	89.2*	-3.2	12.8	4.6	4.2	3.3	10.4
C#CCOCCOCCOCCNc1nc(N2CCN(C(=O)[C@H](CCCCN)n3cc([C@@H](N)CC(N)=O)nn3)CC2)nc(N2CCN(C(=O)[C@H](CCCCN)n3cc([C@@H](N)CC(N)=O)nn3)CC2)n1	-0.9	3.7	3.1	5.3	3.4	12.3	/
